Reference: article PMC11734723 (Science Advances, 2025)
Like-named read-outs stand apart in the source and are kept apart here.

Tests used:
[1] = tested on: TRPC4^−/− and TRPC(1–7)^−/− BMSMCs; assay: Osteoclastogenesis from TRPC4−/− and TRPC; type: cell-based, mouse
Outline: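 Myeloid cells from bone marrow and spleen of TRPC4−/− and TRPC(1–7)−/− mice were cultured in αMEM, 10% FBS and mCSF (50 ng/ml). RANKL (1 or 100 ng/ml) was added at 24 h, and TNFα (2 ng/ml) and test compound (100 nM) 2–3 days later as indicated. Cultures ran 14–21 days with feeding every 3–5 days before TRAP, Ca²⁺ and pit read-outs.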

endogenous SOCE = assay: Endogenous SOCE; type: cell-based; settings: read-out: IC50 of endogenous SOCE
Outline: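 Store-operated entry by Fura2 imaging. Cells were loaded with Fura2-AM (2 µM, 30 min, RT) and de-esterified 30 min. They were then exposed 10 min to thapsigargin (2 µM) plus varying test compound concentrations in nominally Ca²⁺-free Hepes buffer (pH 7.2). After a stable baseline, 1 mM Ca²⁺ was added and entry was followed as the 340/380 nm ratio.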

mouse TRPC4β = target: T1, mouse TRPC4β (Mus musculus, UniProt Q9QUQ5); assay: Whole-cell patch clamp of Englerin A-induced TRPC4 currents in HEK293 cells; type: cell-based; settings: for decrease of EA-induced TRPC4 current 45 s after the peak: EA 30 nM
T1 sequence (Q9QUQ5 1-890 isoform Q9QUQ5-2): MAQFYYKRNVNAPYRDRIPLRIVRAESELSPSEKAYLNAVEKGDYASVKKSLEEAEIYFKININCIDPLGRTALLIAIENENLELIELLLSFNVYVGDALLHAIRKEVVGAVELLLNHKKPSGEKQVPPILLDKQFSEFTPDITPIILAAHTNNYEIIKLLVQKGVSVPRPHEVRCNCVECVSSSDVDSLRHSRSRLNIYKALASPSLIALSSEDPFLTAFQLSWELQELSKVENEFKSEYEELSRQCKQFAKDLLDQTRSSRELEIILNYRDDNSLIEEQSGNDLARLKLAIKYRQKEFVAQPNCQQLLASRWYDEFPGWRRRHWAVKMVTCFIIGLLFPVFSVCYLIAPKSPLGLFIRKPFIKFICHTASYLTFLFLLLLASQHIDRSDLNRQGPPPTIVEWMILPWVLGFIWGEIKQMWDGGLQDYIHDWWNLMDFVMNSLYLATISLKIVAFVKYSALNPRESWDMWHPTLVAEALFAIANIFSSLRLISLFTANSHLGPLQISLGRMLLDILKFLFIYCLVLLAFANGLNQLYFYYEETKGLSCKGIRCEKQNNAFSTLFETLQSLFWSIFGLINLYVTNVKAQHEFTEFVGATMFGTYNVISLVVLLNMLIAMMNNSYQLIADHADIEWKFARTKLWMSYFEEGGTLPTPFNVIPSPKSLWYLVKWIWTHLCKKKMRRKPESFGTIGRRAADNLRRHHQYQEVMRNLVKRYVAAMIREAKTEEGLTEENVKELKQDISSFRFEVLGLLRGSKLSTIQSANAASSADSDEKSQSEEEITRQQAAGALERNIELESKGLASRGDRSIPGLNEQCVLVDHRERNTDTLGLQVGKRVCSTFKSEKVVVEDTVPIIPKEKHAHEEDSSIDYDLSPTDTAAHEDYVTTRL
Outline: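 Whole-cell recordings were made from HEK293 cells transiently expressing mouse TRPC4β, using ramps from −100 to +100 mV (200 ms, every 5 s; holding 0 mV). Pipette: CsCl with BAPTA (free Ca²⁺ 400 nM), pH 7.2; bath pH 7.4. After ~30 s in nominally Ca²⁺-free bath, Englerin A (30 nM) was applied. About 10 s after peak, Englerin A plus test compound (10, 30, 100 or 1000 nM) was perfused for ~90–100 s. Currents were read at ±100 mV.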

Human PBMCs = assay: Basal Ca2+ and Ca2+ oscillations in human PBMC-derived osteoclasts; type: cell-based; settings: ELP-004 100 nM; for effect on basal Ca2+ levels: 14 days
Outline: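 Human PBMCs cultured in αMEM with 10% FBS and human mCSF (50 ng/ml). At 24 h, RANKL (1 or 100 ng/ml) was added; 2–3 days later, human TNFα (2 ng/ml) and test compound (100 nM) were added where indicated. On day 14, coverslip cells were Fura2-loaded (2 µM, 30 min, RT) in buffer with 1 mM Ca²⁺ (pH 7.2) and de-esterified 30 min. Basal 340/380 ratio was recorded 3–5 min in 30–50 cells and plotted against variance.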

murine BMSMCs = type: cell-based, mouse; settings: ELP-004 100 nM
[2] = tested on: NFATc1 nuclear translocation; assay: NFATc1 nuclear translocation; type: cell-based, mouse; settings: ELP-004 100 nM
Outline: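 Murine BMSMC cultures were sampled at 24 h and on days 7, 14 and 21. Cells were fixed in 3.7% PFA (10 min, RT), antigen-retrieved in tris/urea (pH 9.5, 95°C, 10 min), permeabilised in 0.2% Tween 20 and blocked in 1% BSA plus glycine. Anti-NFATc1 (clone 7A6, 200 ng/ml) was applied overnight at 4°C, then Alexa Fluor 488 secondary (2 µg/ml, 1 h) with 7-AAD counterstain. Nuclear colocalisation was assessed by confocal microscopy.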

- IC50 (endogenous SOCE): 100 µM
- decrease of EA-induced TRPC4 current 45 s after the peak (mouse TRPC4β; 10 nM ELP-004, +100 mV): 37%
- decrease of EA-induced TRPC4 current 45 s after the peak (mouse TRPC4β; 10 nM ELP-004, −100 mV): 58%
- inhibition of EA-induced TRPC4 currents (mouse TRPC4β; 1 μM ELP-004): lost its inhibitory action
- inhibition of EA-induced TRPC4 currents at higher concentrations (mouse TRPC4β; 30 and 100 nM ELP-004 versus 10 nM): did not show stronger inhibitory effects
SMILES: CCC(=O)N(C)c1ccc(Cl)c(Cl)c1 [ELP-004]
- effect on intracellular Ca2+ ([1]; RANKL or RANKL/TNFα osteoclasts from knockout BMSMCs): no effect
- effect on TRAP expression ([1]; knockout BMSMCs): no effect
- effect on cell size ([1]; knockout BMSMCs): no effect
- effect on multinucleation ([1]; knockout BMSMCs): no effect
- effect on pit formation ([1]; knockout BMSMCs): no effect
- effect on basal Ca2+ levels (Human PBMCs; RANKL (100 ng/ml)): significantly lowered
- effect on Ca2+ oscillations (Human PBMCs; RANKL alone): no effect
- effect on basal Ca2+ levels (Human PBMCs; TNFα (2 ng/ml)/RANKL (1 ng/ml)): significantly lowered
- effect on Ca2+ oscillation generation (Human PBMCs; TNFα/RANKL): significantly lowered
- effect on TRAP intensity (murine BMSMCs; LTB4/RANKL): completely prevented the increase
- effect on number of TRAP-positive cells (murine BMSMCs; LTB4/RANKL): no effect
- effect on multinucleation (murine BMSMCs; LTB4/RANKL, days 7 and 14): significant ELP-004–induced decreases
- effect on TRAP intensity (murine BMSMCs; RANKL (100 ng/ml)): no impact
- effect on number of TRAP-positive cells (murine BMSMCs; RANKL (100 ng/ml)): no impact
- effect on number of TRAP-positive cells (murine BMSMCs; TNFα (2 ng/ml)/RANKL (1 ng/ml)): no significant effect
- effect on TRAP intensity increases (murine BMSMCs; TNFα/RANKL): severely attenuated
- effect on number of multinuclear cells (murine BMSMCs; TNFα/RANKL, P < 0.0005): significantly attenuated
- effect on TRAP-positive cells (murine BMSMCs; mCSF (50 ng/ml) only): no effect
- effect on TRAP-positive cells (murine BMSMCs; mCSF + RANKL (1 ng/ml)): no effect
- changes in NFAT localization ([2]; BMSMC-derived macrophages (mCSF only)): No significant changes
- effect on NFAT nuclear localization ([2]; LTB4/RANKL): blocked
- effect on NFAT translocation ([2]; RANKL-induced (100 ng/ml)): no effect
- effect on NFAT nuclear localization ([2]; TNFα/RANKL): blocked
- changes in NFAT localization ([2]; low RANKL alone (1 ng/ml)): No significant changes
